Test results taken from ChEMBL document CHEMBL4765447, “Design, synthesis and biological evaluation of diamino substituted cyclobut-3-ene-1,2-dione derivatives for the treatment of drug-resistant tuberculosis” (Eur J Med Chem, 2020).
Converted amounts (≈) assume the structure as drawn.

Key:
[1] = system: Mycobacterium tuberculosis; experiment: Inhibition of ATP synthase in multi-drug resistant Mycobacterium tuberculosis clinical isolate 13946 assessed as reduction in bacterial growth incubated for 7 days by microplate alamar blue assay; conditions: time 7.0 day
Procedure, shortened: (§1)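 Microplate alamar blue assay. Strains grown to late log phase in 7H9 broth with 0.2% glycerol, 0.05% Tween 80 and 10% ADC, then washed, filtered (8 µm) and frozen. Twofold compound dilutions with 2×10^5 CFU per well at 37 °C. On day 7, Tween 80 and alamar blue added; after 16–24 h, fluorescence read at 530/590 nm. MIC is the lowest concentration giving ≥90% fluorescence reduction versus bacterium-only controls.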

[2] = system: Mycobacterium tuberculosis; experiment: Inhibition of ATP synthase in multi-drug resistant Mycobacterium tuberculosis clinical isolate 14862 assessed as reduction in bacterial growth incubated for 7 days by microplate alamar blue assay; conditions: time 7.0 day; procedure, shortened: as §1
[3] = system: Mycobacterium tuberculosis; experiment: Inhibition of ATP synthase in bedaquiline-resistant Mycobacterium tuberculosis assessed as reduction in bacterial growth incubated for 7 days by microplate alamar blue assay; conditions: time 7.0 day; procedure, shortened: as §1
[4] = Ratio of MIC for inhibition of ATP synthase in bedaquiline-resistant Mycobacterium tuberculosis to MIC for inhibition of ATP synthase in Mycobacterium tuberculosis H37Rv
Procedure, shortened: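 Ratio of alamar-blue MIC against the bedaquiline-resistant strain to MIC against H37Rv, both measured in the 7-day microplate alamar blue assay.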

## NNC(=O)c1ccncc1
[1]
  MIC=>90: 2.26 µg/mL (≈ 16.5 µM)
[2]
  MIC=>90: > 10 µg/mL
[3]
  MIC=>90: 0.052 µg/mL (≈ 0.379 µM)

## COc1nc2ccc(Br)cc2cc1[C@@H](c1ccccc1)[C@@](O)(CCN(C)C)c1cccc2ccccc12
[3]
  MIC=>90: 2.23 µg/mL (≈ 4.02 µM)
[4]
  Ratio: 62

## Cc1cc(Nc2c(NCc3ccccn3)c(=O)c2=O)ccc1N1CCSCC1
[1]
  MIC=>90: 0.257 µg/mL (≈ 0.651 µM)
[2]
  MIC=>90: 0.207 µg/mL (≈ 0.525 µM)
[3]
  MIC=>90: 4.85 µg/mL (≈ 12.3 µM)
[4]
  Ratio: 5.7

## CO[C@H]1/C=C/O[C@@]2(C)Oc3c(C)c(O)c4c(O)c(c(/C=N/N5CCN(C)CC5)c(O)c4c3C2=O)NC(=O)/C(C)=C\C=C\[C@H](C)[C@H](O)[C@@H](C)[C@@H](O)[C@@H](C)[C@H](OC(C)=O)[C@@H]1C
[1]
  MIC=>90: > 10 µg/mL
[2]
  MIC=>90: 9.32 µg/mL (≈ 11.3 µM)

## O=c1c(NCc2ccccn2)c(Nc2ccc3scnc3c2)c1=O
[1]
  MIC=>90: 3.53 µg/mL (≈ 10.5 µM)
[2]
  MIC=>90: 3.37 µg/mL (≈ 10 µM)

## O=C1CCCc2cc(Nc3c(NCc4ccccn4)c(=O)c3=O)ccc21
[1]
  MIC=>90: 0.488 µg/mL (≈ 1.4 µM)
[2]
  MIC=>90: 0.895 µg/mL (≈ 2.58 µM)

## O=c1c(NCc2ccccn2)c(-c2ccc(N3CCOCC3)cc2)c1=O
[1]
  MIC=>90: 0.107 µg/mL (≈ 0.306 µM)
[2]
  MIC=>90: 0.114 µg/mL (≈ 0.326 µM)
[3]
  MIC=>90: 3.02 µg/mL (≈ 8.63 µM)
[4]
  Ratio: 14.9

## O=c1c(NCc2ccccn2)c(Nc2ccc3c(c2)OCO3)c1=O
[1]
  MIC=>90: 0.47 µg/mL (≈ 1.45 µM)
[2]
  MIC=>90: 0.499 µg/mL (≈ 1.54 µM)
[3]
  MIC=>90: 3.76 µg/mL (≈ 11.6 µM)
[4]
  Ratio: 7.5

## O=c1c(NCc2ccccn2)c(Nc2ccc3c(c2)CCC3)c1=O
[1]
  MIC=>90: 0.903 µg/mL (≈ 2.83 µM)
[2]
  MIC=>90: 0.94 µg/mL (≈ 2.94 µM)
